Results taken from ChEMBL document CHEMBL1157594, “Synthesis and evaluation of a set of 4-phenylpiperidines and 4-phenylpiperazines as D2 receptor ligands and the discovery of the dopaminergic stabilizer 4-[3-(methylsulfonyl)phenyl]-1-propylpiperidine (huntexil, pridopidine, ACR16)” (J Med Chem, 2010).

Legend:
[1] = target: T1, D(2) dopamine receptor (Homo sapiens, UniProt P14416); experiment: biochemical; type: cell-based, HEK293
[2] = target: T1, D(2) dopamine receptor; experiment: biochemical; type: cell-based, HEK293; remark: listed apart in the source
[3] = tested on: Rattus norvegicus; experiment: Reduction in 3,4-dihydroxyphenylacetic acid level in Sprague-Dawley rat striatum at 33 umol/kg, sc relative to saline treated control; type: functional; parameters: scale not given: the % may be the effect or the level left
In short: (§1)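 Striatal DOPAC measured post-mortem after a single test-compound dose. Each level is expressed as a percentage of the saline-treated control, with n = 4. Significance was tested by Student's t test (P<0.05).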

[4] = tested on: Rattus norvegicus; experiment: Reduction in spontaneous locomotor activity in Sprague-Dawley rat striatum at 33 umol/kg, sc relative to control; type: functional; parameters: scale not given: the % may be the effect or the level left
[5] = tested on: Rattus norvegicus; experiment: Reduction in amphetamine-induced locomotor activity in Sprague-Dawley rat striatum at 33 umol/kg, sc relative to control; type: functional; parameters: scale not given: the % may be the effect or the level left
In short: (§2)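 Rats were pretreated with amphetamine (1.5 mg/kg intraperitoneally). Locomotor activity was recorded 15-60 min after test-compound injection, measured at 25 Hz and compared with amphetamine-pretreated controls, with n = 4.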

[6] = tested on: Rattus norvegicus; experiment: Reduction in 3,4-dihydroxyphenylacetic acid level in Sprague-Dawley rat striatum at 100 umol/kg, sc relative to saline treated control; type: functional; parameters: scale not given: the % may be the effect or the level left
In short: as §1

[7] = tested on: Rattus norvegicus; experiment: Reduction in spontaneous locomotor activity in Sprague-Dawley rat striatum at 100 umol/kg, sc relative to control; type: functional; parameters: scale not given: the % may be the effect or the level left
[8] = tested on: Rattus norvegicus; experiment: Reduction in amphetamine-induced locomotor activity in Sprague-Dawley rat striatum at 100 umol/kg, sc relative to control; type: functional; parameters: scale not given: the % may be the effect or the level left
In short: as §2

[9] = tested on: Rattus norvegicus; experiment: Reduction in 3,4-dihydroxyphenylacetic acid level in Sprague-Dawley rat striatum at 117 umol/kg, sc relative to saline treated control; type: functional; parameters: scale not given: the % may be the effect or the level left
In short: as §1

[10] = tested on: Rattus norvegicus; experiment: Reduction in spontaneous locomotor activity in Sprague-Dawley rat striatum at 117 umol/kg, sc relative to control; type: functional; parameters: scale not given: the % may be the effect or the level left
[11] = tested on: Rattus norvegicus; experiment: Reduction in 3,4-dihydroxyphenylacetic acid level in Sprague-Dawley rat striatum at 10.5 umol/kg, sc relative to saline treated control; type: functional; parameters: scale not given: the % may be the effect or the level left
In short: (§3)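 Striatal DOPAC was measured by post-mortem biochemistry in rat striatum and expressed relative to saline-injected controls (n = 4). Significance was tested by Student's t test at P<0.05.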

[12] = tested on: Rattus norvegicus; experiment: Reduction in spontaneous locomotor activity in Sprague-Dawley rat striatum at 10.5 umol/kg, sc relative to control; type: functional; parameters: scale not given: the % may be the effect or the level left
In short: (§4)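 Locomotor activity was recorded in partly habituated rats from 15 to 60 min after injection, sampled at 25 Hz. It was expressed as a percentage of saline control.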

[13] = tested on: Rattus norvegicus; experiment: Reduction in amphetamine-induced locomotor activity in Sprague-Dawley rat striatum at 10.5 umol/kg, sc relative to control; type: functional; parameters: scale not given: the % may be the effect or the level left
In short: (§5)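 Rats were pretreated with amphetamine at 1.5 mg/kg intraperitoneally. Locomotor activity was recorded from 15 to 60 min after injection, sampled at 25 Hz, and compared with amphetamine-pretreated controls (n = 4).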

[14] = tested on: Rattus norvegicus; experiment: Reduction in 3,4-dihydroxyphenylacetic acid level in Sprague-Dawley rat striatum at 7.68 umol/kg, sc relative to saline treated control; type: functional; parameters: scale not given: the % may be the effect or the level left
In short: as §3

[15] = tested on: Rattus norvegicus; experiment: Reduction in spontaneous locomotor activity in Sprague-Dawley rat striatum at 7.68 umol/kg, sc relative to control; type: functional; parameters: scale not given: the % may be the effect or the level left
In short: as §4

[16] = tested on: Rattus norvegicus; experiment: Reduction in amphetamine-induced locomotor activity in Sprague-Dawley rat striatum at 7.68 umol/kg, sc relative to control; type: functional; parameters: scale not given: the % may be the effect or the level left
In short: as §5

[17] = tested on: Rattus norvegicus; experiment: Reduction in 3,4-dihydroxyphenylacetic acid level in Sprague-Dawley rat striatum at 1 umol/kg, sc relative to saline treated control; type: functional; parameters: scale not given: the % may be the effect or the level left
In short: as §3

[18] = tested on: Rattus norvegicus; experiment: Reduction in spontaneous locomotor activity in Sprague-Dawley rat striatum at 1 umol/kg, sc relative to control; type: functional; parameters: scale not given: the % may be the effect or the level left
In short: as §4

[19] = tested on: Rattus norvegicus; experiment: Reduction in amphetamine-induced locomotor activity in Sprague-Dawley rat striatum at 1 umol/kg, sc relative to control; type: functional; parameters: scale not given: the % may be the effect or the level left
In short: as §5

[20] = tested on: Rattus norvegicus; experiment: Reduction in 3,4-dihydroxyphenylacetic acid level in Sprague-Dawley rat striatum at 6.59 umol/kg, sc relative to saline treated control; type: functional; parameters: scale not given: the % may be the effect or the level left
In short: as §1

[21] = tested on: Rattus norvegicus; experiment: Reduction in spontaneous locomotor activity in Sprague-Dawley rat striatum at 6.59 umol/kg, sc relative to control; type: functional; parameters: scale not given: the % may be the effect or the level left
[22] = tested on: Rattus norvegicus; experiment: Reduction in amphetamine-induced locomotor activity in Sprague-Dawley rat striatum at 50 umol/kg, sc relative to control; type: functional; parameters: scale not given: the % may be the effect or the level left
In short: as §5

T1 sequence (P14416 whole entry): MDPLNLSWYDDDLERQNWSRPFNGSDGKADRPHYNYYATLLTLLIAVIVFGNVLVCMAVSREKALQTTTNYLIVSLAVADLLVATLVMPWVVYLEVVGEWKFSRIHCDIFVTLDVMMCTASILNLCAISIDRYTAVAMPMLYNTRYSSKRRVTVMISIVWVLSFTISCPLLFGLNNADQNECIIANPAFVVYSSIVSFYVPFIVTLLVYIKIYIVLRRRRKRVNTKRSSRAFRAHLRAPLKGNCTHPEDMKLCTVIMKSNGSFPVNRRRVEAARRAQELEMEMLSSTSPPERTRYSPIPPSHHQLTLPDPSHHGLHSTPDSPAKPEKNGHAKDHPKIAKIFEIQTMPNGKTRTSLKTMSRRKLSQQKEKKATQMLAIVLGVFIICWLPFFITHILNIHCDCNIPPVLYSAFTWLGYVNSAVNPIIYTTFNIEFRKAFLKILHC

For `CCCN1CCN(c2cccc(O)c2)CC1`, the Ki [1] was 721 nM, the Ki [2] was 69 nM and the Activity [3] was 261%. For the same compound, the Activity [4] was 31% and the Activity [5] was 16%.
`CCCN1CCN(c2cccc(S(C)(=O)=O)c2)CC1` gave a Ki [1] of 1210 nM, a Ki [2] of 664 nM and an Activity [3] of 310%. It also gave an Activity [4] of 27% and an Activity [5] of 6%.
Work on `CCCN1CCC[C@@H](c2cccc(S(C)(=O)=O)c2)C1` yielded a Ki [1] of 3880 nM, a Ki [2] of 755 nM and an Activity [6] of 260%. For the same compound, the Activity [7] was 215% and the Activity [8] was 37%.
For `CCCN1CCC(c2cccc(S(C)(=O)=O)c2)CC1` [PRIDOPIDINE], the Ki [1] was 17500 nM, the Ki [2] was 7520 nM and the Activity [6] was 265%. It also gave an Activity [7] of 262%.
For `CCCN1CCC(c2cccc(O)c2)CC1`, the Ki [1] was 2570 nM and the Ki [2] was 349 nM.
In the case of `CCCN1CCC[C@@H](c2cccc(O)c2)C1` [PRECLAMOL], the Activity [9] is reported as 175% and the Activity [10] is reported as 37%.
`Cc1cc2c(s1)Nc1ccccc1N=C2N1CCN(C)CC1` [OLANZAPINE] showed an Activity [11] of 362%, an Activity [12] of 17% and an Activity [13] of 6%.
In the case of `CS(=O)(=O)c1cccc(N2CCN(Cc3ccccc3)CC2)c1`, the Ki [1] is reported as 1920 nM, the Ki [2] is reported as 431 nM and the Activity [6] is reported as 248%. It also gave an Activity [7] of 17% and an Activity [8] of 15%.
Work on `O=c1[nH]c2cccc(N3CCN(Cc4cccc(-c5ccccc5)c4)CC3)c2o1` [BIFEPRUNOX] yielded an Activity [14] of 152%, an Activity [15] of 7% and an Activity [16] of 5%.
Work on `O=C1CCc2ccc(OCCCCN3CCN(c4cccc(Cl)c4Cl)CC3)cc2N1` [ARIPIPRAZOLE] yielded an Activity [14] of 150%, an Activity [15] of 2% and an Activity [16] of 9%.
In the case of `Oc1cccc(N2CCN(Cc3ccccc3)CC2)c1`, the Activity [6] is reported as 108%, the Activity [7] is reported as 8% and the Activity [8] is reported as 10%.
`O=C(CCCN1CCC(O)(c2ccc(Cl)cc2)CC1)c1ccc(F)cc1` [HALOPERIDOL] gave an Activity [17] of 425%, an Activity [18] of 7% and an Activity [19] of 1%.
Work on `Oc1cccc(C2CCN(Cc3ccccc3)CC2)c1` yielded a Ki [1] of 285 nM, a Ki [2] of 35 nM and an Activity [3] of 317%. For the same compound, the Activity [4] was 85% and the Activity [5] was 12%.
`CN1CCc2cccc3c2[C@H]1Cc1ccc(O)c(O)c1-3` [APOMORPHINE] was tested, and the Activity [20] was 77% and the Activity [21] was 7118%.
`CS(=O)(=O)c1cccc(C2CCN(Cc3ccccc3)CC2)c1` was tested, and the Ki [1] was 841 nM, the Ki [2] was 392 nM and the Activity [3] was 310%. It also gave an Activity [4] of 44% and an Activity [22] of 6%.
